SIAE primary: human SIAE inhibitors, primary screen, biochemical, fluorescence polarization, FP-Rh probe, 1536-well HTS. 370,000 tested, 0.69% active. inhibition, % at 9.66 µM. SIAE FP-Rh probe binding;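 active means inhibition above a cutoff: mean of compounds within the control limits plus 3 SD of those, cut at about 17% in these data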;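 further: 0% = plate median of compound wells and 100% = probe without SIAE protein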
rCAG RNA binder: binders of r(CAG) RNA repeats, primary screen, biochemical, fluorescence | r(CAG) RNA repeat, TO-PRO-1 dye displacement fluorescence | inhibition, % at 3 µM | 370,000 tested, 1.3% active | AID 651821, 2012;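 active means inhibition above the plate cutoff, the mean of all test compounds on that plate plus 3 SD, cut at about 35% in these data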;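 further: 0% = DMSO alone and 100% = 100 µM mitoxantrone as full dye displacement; higher means more dye released from RNA so lower well fluorescence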
PRMT1 FP inh: PRMT1 methyltransferase inhibitors, primary screen, biochemical, fluorescence polarization | 370,000 tested, 1.3% active | recombinant PRMT1, activity-based probe fluorescence polarization | inhibition, % at 2.79 µM | Protein arginine N-methyltransferase 1 (Homo sapiens), Q99873;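 active means inhibition above about 21% made by adding two undisclosed values, limit read from the data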
Target sequence (Q99873 whole entry, looked up): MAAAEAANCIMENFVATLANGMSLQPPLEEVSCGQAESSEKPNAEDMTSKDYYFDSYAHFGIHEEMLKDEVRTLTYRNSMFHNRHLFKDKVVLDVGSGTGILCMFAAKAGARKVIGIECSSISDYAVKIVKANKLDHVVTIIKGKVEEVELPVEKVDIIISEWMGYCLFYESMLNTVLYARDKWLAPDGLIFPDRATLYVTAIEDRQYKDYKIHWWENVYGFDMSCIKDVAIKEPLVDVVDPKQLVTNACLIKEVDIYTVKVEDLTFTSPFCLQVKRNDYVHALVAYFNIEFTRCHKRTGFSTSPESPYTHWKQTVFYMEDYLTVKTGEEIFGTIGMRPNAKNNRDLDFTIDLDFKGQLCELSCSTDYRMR
HTRA1 inh: HTRA1 serine protease inhibitors, primary screen, biochemical, fluorescence polarization, HTS | Q92743 | recombinant HTRA1, FP-rhodamine activity-based probe | inhibition, % at 5.96 µM | 340,000 tested, 0.5% active; in the data active means inhibition above about 36%;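 further: 0% = enzyme with DMSO and 100% = wells lacking enzyme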
mABHD4 FP: ABHD4 inhibitors, primary screen, biochemical, fluorescence polarization, mouse; (Lyso)-N-acylphosphatidylethanolamine lipase (Mus musculus), Q8VD66; purified mABHD4, FP-Rh probe fluorescence polarization; inhibition, % at 8.92 µM; 370,000 tested, 0.54% active; AID 720543, 2013;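 active means inhibition exceeding the mean over every tested compound plus 3 SD, cut at about 30% in these data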;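 further: 0% = plate median of compound wells and 100% = S159A mutant with DMSO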
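Assay system: Wild-type mouse ABHD4 protein | Medium: HEPES pH 7.0 buffer, 150 mM NaCl, 0.01% Pluronic F-127 | Incubation: Enzyme–compound pre-incubation 45 min, then probe 60 min, both 25 °C | Technique: Fluorescence polarization with parallel and perpendicular emission, 525/598 nm | Evaluation: % inhibition of FP-Rh probe binding versus controls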
SIAE inh conf: human SIAE inhibitors, retest, confirmation, biochemical, fluorescence polarization, FP-Rh probe, triplicate. shares compounds with SIAE primary. inhibition, % at 9.66 µM. 2,300 tested, 13% active. SIAE FP-Rh activity-based probe. AID 1117263, 2014;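 active means mean inhibition of the replicates above the hit cutoff set in the primary screen, cut at about 17% in these data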;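 further: 0% = SIAE with DMSO and probe and 100% = probe without SIAE; inhibitors lower polarization as more probe stays unbound to SIAE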
Active calls of the source: *; . = no result given. This is a sample that favours compounds with a hit; in the whole collection about 3.3% have one here.

SMILES	SIAE primary	rCAG RNA binder	PRMT1 FP inh	HTRA1 inh	mABHD4 FP	SIAE inh conf
O=C(NS(=O)(=O)c1ccccc1[N+](=O)[O-])[C@H]1O[C@@H](n2ccc(=O)[nH]c2=O)[C@H](O)[C@@H]1O	30.1*	1.8	-1.4	.	-1.4	30.0*
Nc1[nH]c2cc(Cl)ccc2c1C(=O)NCCc1ccc(Cl)cc1	18.9*	8.3	1.9	.	19.0	18.7*
COc1ccccc1Nc1nnc(SCC(=O)NC2CC2)s1	17.5*	2.4	2.4	8.1	4.8	2.3
COc1ccc(CC(=O)c2ccc(OC)c(OC)c2)cc1	17.2*	0.8	-1.6	1.9	-6.4	2.6
COc1ccc(C2CC(=O)Nc3ccccc3S2(=O)=O)cc1OC (stereo not drawn)	18.2*	5.6	4.7	2.4	9.5	0.4
CCC(=O)NC(c1ccco1)c1cc(Br)c2cccnc2c1O (stereo not drawn)	18.8*	11.8	-5.6	.	19.9	10.6
O=C(O)c1ccc(Nc2cccc(F)c2)c([N+](=O)[O-])c1	20.4*	3.8	-2.0	9.6	29.1	0.1
CCOC(=O)c1c(C)sc2c1N(C(=O)CN(CC)CC)c1cc(Cl)ccc1S2	0.9	-11.6	0.7	-3.9	1.1	.
COc1cc(NS(=O)(=O)c2ccc(NC(=O)CCC(=O)O)cc2)nc(OC)n1	17.3*	2.4	-0.7	2.7	-0.5	-6.8
COc1ccc(N2CCN(C(=O)c3cccc(S(=O)(=O)N4CCc5ccccc54)c3)CC2)cc1	90.4*	0.1	-4.9	-6.5	-0.5	8.0
Nc1ncnc2[nH]c(=S)[nH]c12	2.3	0.2	1.5	-4.0	5.0	.
COc1ccc(Nc2nc3ccccc3nc2NS(=O)(=O)c2cccs2)c(OC)c1	0.8	27.0	5.2	6.1	17.9	.
CC(=O)N1CCN(c2nc(-c3cccs3)nc3ccccc23)CC1	2.3	-4.5	-1.1	-3.8	2.1	.
CCOc1ccc(C(=O)CSc2nnc3ccccn23)cc1	5.4	3.5	-1.0	-3.7	4.6	.
O=C(O)C/C(=C\c1ccc2c(c1)OCO2)c1nc2ccccc2s1	2.1	15.6	4.8	-1.5	6.9	.
Cc1nc(SCC(=O)N(CC(C)C)C2CCS(=O)(=O)C2)c2ccccc2n1 (stereo not drawn)	17.4*	-3.0	2.4	2.7	3.0	-1.4
NS(=O)(=O)c1ccc(NCc2cnc3ccccc3n2)cc1	4.2	4.3	-0.1	5.4	1.9	.
O=C(O)CCCN1C(=O)C2C3CC(C2C1=O)C1C(c2ccccc2)c2sc(=O)n(-c4ccccc4)c2SC31 (stereo not drawn)	-0.7	13.8	2.6	0.1	8.4	.
COc1ccc(NC(=O)Nc2ccc3c(c2)C(=O)N([C@H](C)CO)C[C@H](C)[C@@H](CN(C)S(=O)(=O)c2ccc(OC)cc2)O3)cc1	22.2*	8.1	-0.7	-8.5	-2.1	-3.8
O=C(CCNC(=O)c1ccc(Br)cc1)Nc1ncccc1O	23.5*	-1.0	-2.0	2.5	-4.2	6.5
O=C(O)CCc1nn2c3ccccc3n(CC(=O)O)c2nc1=O	29.8*	3.4	-0.2	0.7	-1.8	-2.0
COC(=O)C1=NN(C(=O)c2cccc(Cl)c2)C(O)(C(C)(C)C)C1 (stereo not drawn)	24.2*	3.4	0.2	9.2	5.3	0.4
CC(=O)Nc1ccc(OCc2cn(CC(=O)c3ccc(O)cc3)nn2)cc1	21.5*	3.4	3.7	2.4	11.8	15.9
CCOC(=O)[C@@]12CCC3=C1N(CCC3)C(=O)[C@H](CC(=O)NCc1cccc(C(F)(F)F)c1)C2	1.8	-0.2	2.1	.	-0.7	.
COc1ccc(-c2ccc3c(n2)CCCN3S(=O)(=O)c2ccc(C(F)(F)F)cc2)cc1	-8.1	7.1	-0.9	.	-11.0	.
SMILES	SIAE primary	rCAG RNA binder	PRMT1 FP inh	HTRA1 inh	mABHD4 FP	SIAE inh conf
O=C(CSc1nc2c(c(=O)n1-c1ccccc1)SCC2)NCC1CCCO1 (stereo not drawn)	31.5*	-0.7	1.1	5.9	-2.6	-3.8
CC1=C(C(=O)Nc2ccc(C)cc2)C(c2ccco2)NC(=O)N1 (stereo not drawn)	23.3*	-0.3	-2.4	3.6	-0.1	-8.6
COc1ccc(NC(=O)CC2C(=O)N(C)C(=S)N2Cc2ccco2)cc1 (stereo not drawn)	19.8*	3.5	-0.4	-4.1	7.1	4.5
CCOC(=O)C(O)(C1C(=O)CC(C)(C)CC1=O)C(F)(F)F (stereo not drawn)	33.1*	-0.9	0.4	2.8	-0.6	18.7*
COc1ccc(C(=O)Nc2ccccc2C(=O)Nc2ccc(C(=O)O)cc2)cc1	-13.4	14.0	2.1	-5.6	-20.2	.
C/C(=N\NC(=O)c1cccc(S(=O)(=O)Nc2ccc(C)cc2C)c1)c1ccncc1	2.6	8.3	-0.5	-7.4	-8.5	.
Cc1ccc(NC(=O)c2cc(NC(=O)c3ccco3)ccc2N2CCOCC2)cc1	-3.0	-2.4	-1.2	-19.0	5.2	.
O=C1CCc2ccccc2N1Cc1ccccc1	17.9*	0.6	-0.7	2.3	-2.9	0.4
O=C(O)c1ccc(NCc2cccs2)cc1	17.9*	0.2	-0.8	6.1	-1.7	-2.1
Cn1c(CCN2CCN(c3ccccn3)CC2)nc2cc(NC(=O)COc3ccccc3)ccc21	69.8*	-5.9	1.6	0.1	-2.9	1.5
Cc1ccc(/C=C/c2nc3ccccc3[nH]2)o1	24.4*	7.5	13.0	2.3	9.1	-6.7
O=C(COc1ccccc1)NC(=S)Nc1cccc2c(O)cccc12	25.0*	31.3	18.0	1.8	29.1	4.2
COc1ccc(Nc2cc(C)c3cc([N+](=O)[O-])ccc3n2)cc1	24.4*	18.7	-1.1	5.4	26.3	1.9
CCNC(=S)N1CCc2cc(OC)c(OC)cc2C1COc1ccccc1OC (stereo not drawn)	18.2*	-1.9	0.6	-8.0	2.2	2.2
O=C(N[C@@H](Cc1cccnc1)C(=O)N1CCC[C@H]1C(=O)NC1CCCC1)c1ccc(Cl)c(Cl)c1	-0.3	-0.6	4.8	.	-3.2	.
Cc1cc(-c2n[nH]c(=S)n2/N=C/c2ccc(C)o2)n[nH]1	6.0	0.0	-3.5	1.7	-1.8	.
CCN(C(=O)COC(=O)/C=C/c1cnc2ccccc2n1)C1CCS(=O)(=O)C1 (stereo not drawn)	28.0*	-2.1	-10.8	3.2	-0.6	-0.8
Cc1c(N2C(=O)C(=O)/C(=C(/O)c3ccc(Cl)cc3)C2c2ccccc2)c(=O)n(-c2ccccc2)n1C (stereo not drawn)	2.9	13.8	0.0	3.0	-2.4	.
COc1cc2c(c(OC)c1OC)[C@@]1(c3ccccc3)CCCC[C@H]1[C@@H]2NC(=O)C(F)(F)F	14.4	0.8	-11.3	.	-7.8	.
CC1=C(C(=O)Nc2ccccc2)C(c2ccco2)NC(=O)N1 (stereo not drawn)	-3.5	-0.2	0.2	8.1	0.0	.

Assay outcomes deposited in PubChem by The Scripps Research Institute Molecular Screening Center.
